Screens as filed in PubChem.
14-3-3 Bad PPI: disrupts binding of bovine 14-3-3 zeta to phospho-Bad peptide | TR-FRET 14-3-3zeta/Dy647-pBad peptide displacement, 1 h | P63103 | AID 781 | actives 0.71% (n = 220,000) | inhibition, % at 21.7 µM;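 active means inhibition above about 70%, limit read from the data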
Target sequence (P63103 whole entry, looked up): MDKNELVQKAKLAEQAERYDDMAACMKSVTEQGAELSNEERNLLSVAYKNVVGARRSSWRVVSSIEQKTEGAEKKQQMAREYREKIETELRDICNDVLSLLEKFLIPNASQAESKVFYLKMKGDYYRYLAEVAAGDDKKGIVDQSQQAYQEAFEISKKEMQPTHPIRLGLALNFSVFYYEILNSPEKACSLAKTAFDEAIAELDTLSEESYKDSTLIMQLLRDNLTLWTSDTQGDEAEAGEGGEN
Mcl1 Noxa PPI: disrupts binding of human Mcl-1 to Noxa peptide. TR-FRET Mcl-1/Noxa peptide binding, 2 h. inhibition, % at 21.7 µM. actives 1.5% (n = 220,000). AID 1022;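 active means compounds that cut the protein-peptide binding signal by more than 50% relative to plate controls in a single-dose test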;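 further: His-tagged Mcl-1 with rhodamine Noxa BH3 peptide and terbium anti-His antibody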
Biofilm kill mix: mixture kills Candida albicans biofilm cells | C. albicans biofilm persisters + clotrimazole, fluorescence viability; primary screen in compound mixtures of four per well | inhibition, % at 7.6 µM | actives 0.02% (n = 120,000) | AID 1242;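 active means inhibition above 30.3% in the primary screen of four-compound pools, then above 30% when the compound was retested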;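 further: compounds exposed to preformed 24 h biofilms for 48 h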
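System: C. albicans CAF4-2 wild-type biofilms; Medium: RPMI/MOPS medium, pH 7.0; Reagent: Clotrimazole, 50 µg/mL; Times: biofilm formation 24 h, compound exposure 48 h, 37 °C; Detection: 2-h Alamar Blue fluorescence, 535/590 nm excitation/emission; Evaluation: percent inhibition of biofilm viability.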
Hck-Nef inh: blocks Nef-activated human Hck kinase. P08631. AID 463187. Recombinant Hck-YEEI plus Nef, Z-Lyte FRET kinase assay. inhibition, % at 20 µM. actives 0.68% (n = 220,000);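 active means Hck-Nef kinase inhibition above about 50%, limit read from the data; inactive means inhibition below that limit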
Mcl-1 Bim block: disrupts Bim peptide binding to human Mcl-1 | Q07820 | Bead-based flow cytometry, Bim peptide-Mcl-1 binding | inhibition, % at 10 µM | actives 0.1% (n = 190,000); in the data active means inhibition above about 40%
Mcl1-Bid inh: Mcl-1/Bid interaction inhibition | Q07820 | actives 0.97% (n = 220,000) | TR-FRET Mcl-1/Bid-Dy647 peptide binding, 1536-well | inhibition, % at 21.7 µM;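 active means compounds that cut the binding signal by more than half at the single screening dose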;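 further: His-tagged Mcl-1 with europium anti-His antibody binding Bid BH3 peptide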
Large screens that a line does not name were inactive; [ ] = dose if it differs, or a comment. Hits are enriched below; roughly 3.2% of the tested compounds scored in any of these assays.

COc1ccc(CNC(=O)CN(C(=O)Cn2nnc(-c3ccccc3F)n2)c2ccc(C)cc2)cc1	none
O=C1OCC(CO)(CO)N=C1NNc1ccc(Cl)c(Cl)c1	none (no result: Biofilm kill mix)
Cn1cnc([N+](=O)[O-])c1Sc1nc2ccccc2[nH]1	none (no result: Mcl-1 Bim block)
COC(=O)c1[nH]c2ccc(Cl)cc2c1NC(=O)Oc1ccccc1	Mcl1 Noxa PPI 50.8 (no result: Biofilm kill mix)
Cc1ccc([N+](=O)[O-])cc1N=Cc1ccc(Br)s1	14-3-3 Bad PPI 74 (no result: Biofilm kill mix)
CCCCNC(=O)NS(=O)(=O)c1ccc(C(=O)OC)o1	none (no result: Biofilm kill mix)
COC(=O)c1ccccc1NC(=O)COC(=O)C1CCCCC1	none (no result: Mcl-1 Bim block)
CCCCC(=O)Nc1ccc(C(=O)N2CCC(C(=O)OCC)CC2)cc1	Mcl-1 Bim block 64.0 (no result: Biofilm kill mix)
O=C(Cc1ccccc1Cl)NCCCn1ccnc1	none
CCn1c(=N)c(C(N)=O)cc2c(=O)n3cccc(C)c3nc21	Hck-Nef inh active (no result: 14-3-3 Bad PPI, Mcl1 Noxa PPI, Biofilm kill mix, Mcl-1 Bim block, Mcl1-Bid inh)
Cc1ccc2ccc(C(Nc3ccccn3)c3ccccc3)c(O)c2n1 (stereo not drawn)	none (no result: Biofilm kill mix)
CCCNC(=O)c1nnsc1S(=O)(=O)c1ccc(Cl)cc1	Biofilm kill mix 34
CN(CC(=O)Nc1ccc(N2CCOCC2)cc1)CC(=O)Nc1ccc(N2CCOCC2)cc1	none (no result: Mcl-1 Bim block)
CCN1/C(=C/C=C/c2oc3ccc4ccccc4c3[n+]2CC)Oc2ccc3ccccc3c21	14-3-3 Bad PPI 91.0, Mcl1-Bid inh 89.3
N=C1C(c2nc(-c3ccc(Cl)cc3)cs2)=C(O)CN1NC(=O)c1ccc(O)cc1	14-3-3 Bad PPI 77 (no result: Mcl-1 Bim block)
CC1=NN(c2ccccc2)C(=O)/C1=C\c1cn(-c2ccccc2)nc1C	Mcl1-Bid inh 68.2
O=S1(=O)c2ccccc2N=NN1Cc1cc(Cl)cc(Cl)c1	Mcl1 Noxa PPI 99 (no result: Biofilm kill mix)
COC(=O)c1c(NC(=O)CC2Nc3cc(C)c(C)cc3NC2=O)sc(C)c1C (stereo not drawn)	Mcl1 Noxa PPI 64, Mcl1-Bid inh 62
Cn1nc(-c2ccc(Cl)cc2)c2cc(C(=O)NCCCN3CCOCC3)sc21	none (no result: Biofilm kill mix)
OC1(c2ccc(Cl)c(Cl)c2)C[n+]2ccccc2N1Cc1ccccc1 (stereo not drawn)	none (no result: Mcl-1 Bim block)
O=C1NC(=S)S/C1=C\c1ccc(SCc2ccccc2)o1	Mcl1 Noxa PPI 81.1
CCC(c1nnnn1C1CCCC1)N1CCN(c2ccccc2F)CC1 (stereo not drawn)	none (no result: Biofilm kill mix)
Cc1ccc(-n2c(C)nc3oc4ccccc4c(=O)c3c2=O)cc1	Mcl1 Noxa PPI 65 (no result: Biofilm kill mix)
CN(C)c1ccc(NC(=O)C2CCCN(S(=O)(=O)c3ccccc3)C2)cc1 (stereo not drawn)	Mcl1 Noxa PPI 69
Cc1ccc(CS(=O)(=O)CCC(=O)O)cc1	none
C=CCc1ccc(OCCCN2CCCC(C)C2)c(OC)c1 (stereo not drawn)	Mcl1-Bid inh 59 (no result: Biofilm kill mix)
CN(C)C(=O)c1cn(N(C)c2ncc(C(F)(F)F)cc2Cl)c(=O)c2ccccc12	Mcl1-Bid inh 61.1 (no result: Biofilm kill mix)
CCN(CCNC(=O)CN1CCN(Cc2ccc(Cl)cc2)C1=O)c1ccccc1	Mcl1-Bid inh 87 (no result: Biofilm kill mix)
O=C1/C(=C/c2ccco2)Oc2c1ccc(O)c2CN1CCCCC1	Mcl1 Noxa PPI 54
COc1ccc2c(c1)O[C@H](c1ccc3c(c1)OCO3)[C@@H](OC(=O)Nc1cc(OC)c(OC)c(OC)c1)C2=O	14-3-3 Bad PPI 81[fluorescence artefact?]
O=C(Nc1ccc(C2=NCCN2)cc1)c1ccc(C(=O)Nc2ccc(C3=NCCN3)cc2)c([N+](=O)[O-])c1	14-3-3 Bad PPI 78.8, Mcl1 Noxa PPI 67.3 (no result: Mcl-1 Bim block)
Cc1cccc(C)c1OCC(O)CN1CCN(c2ccccn2)CC1 (stereo not drawn)	none
Cc1sc2ncnc(SCc3ccc(C(=O)O)cc3)c2c1C	none
CN1CCCN(C(=O)CC2(CC(=O)O)CCCCC2)CC1	none (no result: Mcl-1 Bim block)
Cc1ccsc1/C=N/NC(=O)c1ccc(-n2cccc2)cc1	none
CCNc1nc2nc3ccc(C)cn3c(=O)c2cc1C(=O)NCC1CCCO1 (stereo not drawn)	Hck-Nef inh active
Cn1c(=O)c2c(ncn2CCC(=O)N/N=C/c2cccnc2)n(C)c1=O	none (no result: Mcl-1 Bim block)
COc1cc(/C=N/NC(=O)c2ccc(CSc3nc4ccccc4[nH]3)cc2)ccc1O	Mcl1 Noxa PPI 61.6
C#CCOCCOCCOCCNc1nc(N2CCN(C(=O)[C@H](CCCCN)n3cc(C(N)CC(C)C)nn3)CC2)nc(N2CCN(C(=O)[C@H](CCC(=O)O)n3cc(C(N)[C@H](C)CC)nn3)CC2)n1 (stereo partly drawn)	Mcl1-Bid inh 82.4
COc1ccc(NC(=O)c2c(F)cccc2F)cc1S(=O)(=O)Nc1ccc(Br)cc1	Mcl-1 Bim block 42.0
CNC(=O)c1oc(-c2ccc(Cl)cc2)nc1C	none
COc1ccccc1CN(Cc1cc2c(C)ccc(C)c2[nH]c1=O)Cc1nnnn1Cc1ccco1	none (no result: Biofilm kill mix)
